Assay results published in ChEMBL document CHEMBL1152603, “Comparative molecular field analysis and synthetic validation of a hydroxyamide-propofol binding and functional block of neuronal voltage-dependent sodium channels” (Bioorg Med Chem, 2009).
The source made the active and inactive calls. The calls are words filed in the database; no cut-off is given here.

How the values were obtained:
Rattus norvegicus [1] = species: Rattus norvegicus; test: Displacement of [3H]-BTX-B from neuronal voltage-gated sodium channel binding site 2 in rat hippocampal neurons at 40 uM; format: tissue-based; conditions: Hippocampus
Summary of the method: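 Inhibition of specifically bound [3H]-BTX-B measured at a single concentration of 40 μM, run in duplicate, and expressed as percent inhibition.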

[2] = Displacement of [3H]-BTX-B from neuronal voltage-gated sodium channel binding site 2 in rat hippocampal neurons; format: tissue-based, Hippocampus
Rattus norvegicus [3] = species: Rattus norvegicus; test: Inhibition of voltage-gated sodium channel in rat hippocampal neurons assessed as blocked of sodium current elicited at -10 mV for […] from holding potential -90 mV at 50 uM measured after washout by patch clamp method; format: tissue-based; conditions: Hippocampus
Summary of the method: (§1)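 Hippocampi from E18 rat embryos were trypsin-dissociated and plated on poly-L-lysine coverslips, then kept over a glial monolayer in serum-free MEM with N2 for up to 4 weeks. Whole-cell patch clamp was used. Bath (mM): NaCl 30, choline Cl 110, TEA-Cl 30, CdCl2 0.1, pH 7.3. Cells were held at −90 mV for 5 min first. Tonic current block was measured at 50 μM (n=5–7), followed by washout.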

Rattus norvegicus [4] = species: Rattus norvegicus; test: Inhibition of voltage-gated sodium channel in rat hippocampal neurons assessed as blocked of sodium current elicited at -10 mV for […] from holding potential -90 mV at 50 uM by patch clamp method; format: tissue-based; set-up: scale not given: the % may be the effect or the level left; conditions: Hippocampus; summary of the method: as §1

In the case of CC(C)c1cc(C2(C(F)(F)F)NC(=O)NC2=O)cc(C(C)C)c1O (stereo unspecified), the Activity (Rattus norvegicus [1]) is reported as 55.1%.
For CC(C)c1cc(C(O)(C(N)=O)C(F)(F)F)cc(C(C)C)c1O (stereo unspecified), the Activity (Rattus norvegicus [1]) was 24.5%.
In the case of CC(C)c1cccc(C(C)C)c1O, the Activity (Rattus norvegicus [1]) is reported as 16.6%.
In the case of NC(=O)C(O)(c1ccccc1)C(F)(F)F (stereo unspecified), the Activity (Rattus norvegicus [1]) is reported as 6.8%.
With CC(C)c1cc(CCCCCCC(O)(C(N)=O)C(F)(F)F)cc(C(C)C)c1O (stereo unspecified) the IC50 [2] was 5.7 µM, the Activity (Rattus norvegicus [1]) was 71.4% and the Activity (Rattus norvegicus [3]) was “inactive”.
Work on CC(C)c1cc(CCCCC(O)(C(N)=O)C(F)(F)F)cc(C(C)C)c1O (stereo unspecified) yielded an IC50 [2] of 22 µM, an Activity (Rattus norvegicus [1]) of 67.1% and an Activity (Rattus norvegicus [4]) of 59%. For the same compound, the Activity (Rattus norvegicus [3]) was “inactive”.
